# Reference: ChEMBL document CHEMBL1147958, “Evaluation of the anti-inflammatory and anti-nociceptive activities of novel synthesized melatonin analogues” (2007)
# How the values were obtained:
# Rattus norvegicus [1] = experiment: Inhibition of carrageenan-induced paw oedema in Sprague-Dawley rat at 5.16 mg/kg, sc after 1 hr; format: functional; conditions: read-out: Inhibition, route subcutaneous
# In short: (§1)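 Rats (n = 6/group) got the test agent s.c. (0.5 mL) as a 30 min pretreatment. Oedema was induced by sub-plantar 1% lambda-carrageenan in saline into the right hind paw, with saline in the contralateral paw. Paw volume was measured by plethysmometer before injection and at 1, 2, 3 and 4 h, and expressed as % change from pre-drug values.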
# Rattus norvegicus [2] = experiment: Antinociceptive activity in Sprague-Dawley rat assessed as inhibition of number of indomethacin-induced gastric lesions at 5.16 mg/kg, sc; format: functional; conditions: Stomach, route subcutaneous
# In short: (§2)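 Sprague-Dawley rats (120–130 g, food and water ad libitum) got indomethacin 20 mg/kg s.c. to induce gastric mucosal damage, with the test agent given s.c. at the time of indomethacin injection. Rats were killed 24 h later. Stomachs were opened along the greater curvature, rinsed with saline, and lesions counted and severity-scored on a previously described scale. Results are % decrease versus the indomethacin control.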
# Rattus norvegicus [3] = experiment: […] in Sprague-Dawley rat assessed as inhibition of indomethacin-induced gastric lesions severity at 5.16 mg/kg, sc; format: functional; conditions: Stomach, route subcutaneous; in short: as §2
# Rattus norvegicus [4] = experiment: Antinociceptive activity in Sprague-Dawley rat at 5.16 mg/kg, sc assessed as increase in latency time after 1 hr by hot plate method; format: functional; conditions: route subcutaneous
# In short: (§3)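 Rats (n = 6/group) were dosed s.c. 30 min before testing on a hot-plate held at 52 °C, 30 s cut-off. Reaction latency was read at 1 and 2 h and expressed as % increase over each group's pre-drug basal latency, with indomethacin as the reference control. Groups were compared by ANOVA and Duncan's test.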
# Mus musculus [5] = experiment: Antinociceptive activity in Swiss Albino mouse assessed as inhibition of acetic acid-induced writhes per 30 min at 5.16 mg/kg, sc; conditions: 0.5 h, read-out: Inhibition
# Rattus norvegicus [6] = experiment: Inhibition of carrageenan-induced paw oedema in Sprague-Dawley rat at 5.16 mg/kg, sc after 4 hrs; format: functional; conditions: route subcutaneous; in short: as §1
# Rattus norvegicus [7] = experiment: Inhibition of carrageenan-induced paw oedema in Sprague-Dawley rat at 5.16 mg/kg, sc after 2 hrs; format: functional; conditions: route subcutaneous; in short: as §1
# Rattus norvegicus [8] = experiment: Inhibition of carrageenan-induced paw oedema in Sprague-Dawley rat at 5.16 mg/kg, sc after 3 hrs; format: functional; conditions: read-out: Inhibition, route subcutaneous; in short: as §1
# Rattus norvegicus [9] = experiment: Antinociceptive activity in Sprague-Dawley rat at 5.16 mg/kg, sc assessed as increase in latency time after 2 hrs by hot plate method; format: functional; conditions: route subcutaneous; in short: as §3
# Rattus norvegicus [10] = experiment: Antinociceptive activity in Sprague-Dawley rat at 5.40 mg/kg, sc assessed as increase in latency time after 2 hrs by hot plate method; format: functional; conditions: dose 5.4 mg/kg; route subcutaneous; in short: as §3
# Rattus norvegicus [11] = experiment: Inhibition of carrageenan-induced paw oedema in Sprague-Dawley rat at 5.40 mg/kg, sc after 1 hr; format: functional; conditions: read-out: Inhibition, route subcutaneous; in short: as §1
# Rattus norvegicus [12] = experiment: Inhibition of carrageenan-induced paw oedema in Sprague-Dawley rat at 5.40 mg/kg, sc after 3 hrs; format: functional; conditions: read-out: Inhibition, route subcutaneous; in short: as §1
# Mus musculus [13] = experiment: Antinociceptive activity in Swiss Albino mouse assessed as inhibition of acetic acid-induced writhes per 30 min at 5.40 mg/kg, sc; conditions: 0.5 h
# Rattus norvegicus [14] = experiment: Inhibition of carrageenan-induced paw oedema in Sprague-Dawley rat at 5.40 mg/kg, sc after 4 hrs; format: functional; conditions: read-out: Inhibition, route subcutaneous; in short: as §1
# Rattus norvegicus [15] = experiment: […] in Sprague-Dawley rat assessed as inhibition of indomethacin-induced gastric lesions severity at 5.40 mg/kg, sc; format: functional; conditions: Stomach, route subcutaneous; in short: as §2
# Rattus norvegicus [16] = experiment: Inhibition of carrageenan-induced paw oedema in Sprague-Dawley rat at 5.40 mg/kg, sc after 2 hrs; format: functional; conditions: read-out: Inhibition, route subcutaneous; in short: as §1
# Rattus norvegicus [17] = experiment: Antinociceptive activity in Sprague-Dawley rat assessed as inhibition of number of indomethacin-induced gastric lesions at 5.40 mg/kg, sc; format: functional; conditions: Stomach, route subcutaneous; in short: as §2
# Rattus norvegicus [18] = experiment: Antinociceptive activity in Sprague-Dawley rat at 5.40 mg/kg, sc assessed as increase in latency time after 1 hr by hot plate method; format: functional; conditions: dose 5.4 mg/kg; route subcutaneous; in short: as §3
# Mus musculus [19] = experiment: Antinociceptive activity in Swiss Albino mouse assessed as inhibition of acetic acid-induced writhes per 30 min at 5.13 mg/kg, sc; conditions: 0.5 h, read-out: Inhibition
# Rattus norvegicus [20] = experiment: Antinociceptive activity in Sprague-Dawley rat assessed as inhibition of number of indomethacin-induced gastric lesions at 5.13 mg/kg, sc; format: functional; conditions: Stomach, route subcutaneous; in short: as §2
# Rattus norvegicus [21] = experiment: Antinociceptive activity in Sprague-Dawley rat at 5.13 mg/kg, sc assessed as increase in latency time after 1 hr by hot plate method; format: functional; conditions: route subcutaneous; in short: as §3
# Rattus norvegicus [22] = experiment: Inhibition of carrageenan-induced paw oedema in Sprague-Dawley rat at 5.13 mg/kg, sc after 1 hr; format: functional; conditions: read-out: Inhibition, route subcutaneous; in short: as §1
# Rattus norvegicus [23] = experiment: Antinociceptive activity in Sprague-Dawley rat at 5.13 mg/kg, sc assessed as increase in latency time after 2 hrs by hot plate method; format: functional; conditions: route subcutaneous; in short: as §3
# Rattus norvegicus [24] = experiment: […] in Sprague-Dawley rat assessed as inhibition of indomethacin-induced gastric lesions severity at 5.13 mg/kg, sc; format: functional; conditions: Stomach, route subcutaneous; in short: as §2
# Rattus norvegicus [25] = experiment: Inhibition of carrageenan-induced paw oedema in Sprague-Dawley rat at 5.13 mg/kg, sc after 3 hrs; format: functional; conditions: read-out: Inhibition, route subcutaneous; in short: as §1
# Rattus norvegicus [26] = experiment: Inhibition of carrageenan-induced paw oedema in Sprague-Dawley rat at 5.13 mg/kg, sc after 4 hrs; format: functional; conditions: read-out: Inhibition, route subcutaneous; in short: as §1
# Rattus norvegicus [27] = experiment: Inhibition of carrageenan-induced paw oedema in Sprague-Dawley rat at 5.13 mg/kg, sc after 2 hrs; format: functional; conditions: read-out: Inhibition, route subcutaneous; in short: as §1
# Rattus norvegicus [28] = experiment: Antinociceptive activity in Sprague-Dawley rat at 4 mg/kg, sc assessed as increase in latency time after 1 hr by hot plate method; format: functional; conditions: route subcutaneous; in short: as §3
# Rattus norvegicus [29] = experiment: Inhibition of carrageenan-induced paw oedema in Sprague-Dawley rat at 4 mg/kg, sc after 2 hrs; format: functional; conditions: read-out: Inhibition, route subcutaneous; in short: as §1
# Mus musculus [30] = experiment: Antinociceptive activity in Swiss Albino mouse assessed as inhibition of acetic acid-induced writhes per 30 min at 4 mg/kg, sc; conditions: 0.5 h, read-out: Inhibition
# Rattus norvegicus [31] = experiment: Inhibition of carrageenan-induced paw oedema in Sprague-Dawley rat at 4 mg/kg, sc after 1 hr; format: functional; conditions: read-out: Inhibition, route subcutaneous; in short: as §1
# Rattus norvegicus [32] = experiment: Inhibition of carrageenan-induced paw oedema in Sprague-Dawley rat at 4 mg/kg, sc after 3 hrs; format: functional; conditions: read-out: Inhibition, route subcutaneous; in short: as §1
# Rattus norvegicus [33] = experiment: […] in Sprague-Dawley rat assessed as inhibition of number of indomethacin-induced gastric lesions at 4 mg/kg, sc; format: functional; conditions: Stomach, route subcutaneous; in short: as §2
# Rattus norvegicus [34] = experiment: Inhibition of carrageenan-induced paw oedema in Sprague-Dawley rat at 4 mg/kg, sc after 4 hrs; format: functional; conditions: read-out: Inhibition, route subcutaneous; in short: as §1
# Rattus norvegicus [35] = experiment: Antinociceptive activity in Sprague-Dawley rat at 4 mg/kg, sc assessed as increase in latency time after 2 hrs by hot plate method; format: functional; conditions: route subcutaneous; in short: as §3
# Rattus norvegicus [36] = experiment: […] in Sprague-Dawley rat assessed as inhibition of indomethacin-induced gastric lesions severity at 4 mg/kg, sc; format: functional; conditions: Stomach, route subcutaneous; in short: as §2
# Rattus norvegicus [37] = experiment: Inhibition of carrageenan-induced paw oedema in Sprague-Dawley rat at 6.88 mg/kg, sc after 2 hrs; format: functional; conditions: read-out: Inhibition, route subcutaneous; in short: as §1
# Mus musculus [38] = experiment: Antinociceptive activity in Swiss Albino mouse assessed as inhibition of acetic acid-induced writhes per 30 min at 6.88 mg/kg, sc; conditions: 0.5 h, read-out: Inhibition
# Rattus norvegicus [39] = experiment: Inhibition of carrageenan-induced paw oedema in Sprague-Dawley rat at 6.88 mg/kg, sc after 3 hrs; format: functional; conditions: read-out: Inhibition, route subcutaneous; in short: as §1
# Rattus norvegicus [40] = experiment: Antinociceptive activity in Sprague-Dawley rat assessed as inhibition of number of indomethacin-induced gastric lesions at 6.88 mg/kg, sc; format: functional; conditions: Stomach, route subcutaneous; in short: as §2
# Rattus norvegicus [41] = experiment: […] in Sprague-Dawley rat assessed as inhibition of indomethacin-induced gastric lesions severity at 6.88 mg/kg, sc; format: functional; conditions: Stomach, route subcutaneous; in short: as §2
# Rattus norvegicus [42] = experiment: Antinociceptive activity in Sprague-Dawley rat at 6.88 mg/kg, sc assessed as increase in latency time after 1 hr by hot plate method; format: functional; conditions: route subcutaneous; in short: as §3
# Rattus norvegicus [43] = experiment: Inhibition of carrageenan-induced paw oedema in Sprague-Dawley rat at 6.88 mg/kg, sc after 4 hrs; format: functional; conditions: read-out: Inhibition, route subcutaneous; in short: as §1
# Rattus norvegicus [44] = experiment: Antinociceptive activity in Sprague-Dawley rat at 6.88 mg/kg, sc assessed as increase in latency time after 2 hrs by hot plate method; format: functional; conditions: route subcutaneous; in short: as §3
# Rattus norvegicus [45] = experiment: Inhibition of carrageenan-induced paw oedema in Sprague-Dawley rat at 6.88 mg/kg, sc after 1 hr; format: functional; conditions: read-out: Inhibition, route subcutaneous; in short: as §1
# Rattus norvegicus [46] = experiment: Antinociceptive activity in sc dosed Sprague-Dawley rat assessed as increase in latency time after 2 hrs by hot plate method; format: functional; in short: as §3
# Rattus norvegicus [47] = experiment: Antinociceptive activity in sc dosed Sprague-Dawley rat assessed as increase in latency time after 1 hr by hot plate method; format: functional; in short: as §3
structure (smiles),measurement,setting,value
COc1ccc2c(c1)c(CCNC(C)=O)c1n2C(=O)CC1=O,inhibition in vivo at 5.16 mg/kg,Rattus norvegicus [1],42.9%
same,inhibition in vivo at 5.16 mg/kg,Rattus norvegicus [2],43.5%
same,inhibition in vivo at 5.16 mg/kg,Rattus norvegicus [3],54.8%
same,Activity,Rattus norvegicus [4],103.6%
same,inhibition in vivo at 5.16 mg/kg,Mus musculus [5],24.4%
same,inhibition in vivo at 5.16 mg/kg,Rattus norvegicus [6],-27.1%
same,inhibition in vivo at 5.16 mg/kg,Rattus norvegicus [7],-35.7%
same,inhibition in vivo at 5.16 mg/kg,Rattus norvegicus [8],30%
same,Activity,Rattus norvegicus [9],132.3%
COc1ccc2c(c1)c(CCNC(C)=O)c1n2C(=N)C=C1NN,Activity,Rattus norvegicus [10],243.7%
same,inhibition in vivo at 5.4 mg/kg,Rattus norvegicus [11],54.8%
same,inhibition in vivo at 5.4 mg/kg,Rattus norvegicus [12],44.2%
same,inhibition in vivo at 5.4 mg/kg,Mus musculus [13],-81.1%
same,inhibition in vivo at 5.4 mg/kg,Rattus norvegicus [14],36.8%
same,inhibition in vivo at 5.4 mg/kg,Rattus norvegicus [15],57.7%
same,inhibition in vivo at 5.4 mg/kg,Rattus norvegicus [16],52.6%
same,inhibition in vivo at 5.4 mg/kg,Rattus norvegicus [17],53.9%
same,Activity,Rattus norvegicus [18],43.7%
COc1ccc2c(c1)c(CCNC(C)=O)c1n2C(=O)C=C1C,inhibition in vivo at 5.13 mg/kg,Mus musculus [19],68.7%
same,inhibition in vivo at 5.13 mg/kg,Rattus norvegicus [20],72.6%
same,Activity,Rattus norvegicus [21],116.6%
same,inhibition in vivo at 5.13 mg/kg,Rattus norvegicus [22],67.3%
same,Activity,Rattus norvegicus [23],144.6%
same,inhibition in vivo at 5.13 mg/kg,Rattus norvegicus [24],82.6%
same,inhibition in vivo at 5.13 mg/kg,Rattus norvegicus [25],43%
same,inhibition in vivo at 5.13 mg/kg,Rattus norvegicus [26],28.8%
same,inhibition in vivo at 5.13 mg/kg,Rattus norvegicus [27],59.4%
COc1ccc2[nH]cc(CCNC(C)=O)c2c1 [MELATONIN],Activity,Rattus norvegicus [28],39.7%
same,inhibition in vivo at 4 mg/kg,Rattus norvegicus [29],50.1%
same,inhibition in vivo at 4 mg/kg,Mus musculus [30],55.6%
same,inhibition in vivo at 4 mg/kg,Rattus norvegicus [31],50.8%
same,inhibition in vivo at 4 mg/kg,Rattus norvegicus [32],44.4%
same,inhibition in vivo at 4 mg/kg,Rattus norvegicus [33],56.3%
same,inhibition in vivo at 4 mg/kg,Rattus norvegicus [34],30%
same,Activity,Rattus norvegicus [35],96%
same,inhibition in vivo at 4 mg/kg,Rattus norvegicus [36],69%
COc1ccc2c(c1)c(CCNC(C)=O)c1n2CC(c2ccccc2)=C(C#N)C1=N,inhibition in vivo at 6.88 mg/kg,Rattus norvegicus [37],55.2%
same,inhibition in vivo at 6.88 mg/kg,Mus musculus [38],40.7%
same,inhibition in vivo at 6.88 mg/kg,Rattus norvegicus [39],48%
same,inhibition in vivo at 6.88 mg/kg,Rattus norvegicus [40],30.2%
same,inhibition in vivo at 6.88 mg/kg,Rattus norvegicus [41],53.6%
same,Activity,Rattus norvegicus [42],31.7%
same,inhibition in vivo at 6.88 mg/kg,Rattus norvegicus [43],36.3%
same,Activity,Rattus norvegicus [44],56.2%
same,inhibition in vivo at 6.88 mg/kg,Rattus norvegicus [45],52.2%
COc1ccc2c(c1)c(CC(=O)O)c(C)n2C(=O)c1ccc(Cl)cc1 [INDOMETHACIN],Activity,Rattus norvegicus [46],286.6%
same,Activity,Rattus norvegicus [47],176.7%
